From paper PMC3355950 (The Journal of Neuroscience, 2012)
Converted amounts (≈) assume the structure as drawn.

What was measured:
GluN1/GluN2A [1] = target: T1, GluN1/GluN2A (Rattus norvegicus, UniProt P35439+Q00959); test: Two-electrode voltage-clamp recordings, Xenopus oocytes; format: cell-based; settings: for Schild slope / pA2 (Schild plot): 100 μM glutamate
GluN1/GluN2B = GluN1/GluN2B (Rattus norvegicus, UniProt P35439+Q00960); test: as above; format: cell-based; settings: 100 μM glutamate + 3 μM glycine; N.E. = no effect at 10 μM TCN-201
GluN1/GluN2B L783F+F784V = GluN1/GluN2B L783F+F784V (Rattus norvegicus, UniProt P35439+Q00960, F784V/L783F); test: as above; format: cell-based
GluN1/GluN2C = GluN1/GluN2C (Rattus norvegicus, UniProt P35439+Q00961); test: Two-electrode voltage-clamp recordings, Xenopus oocytes; format: cell-based; settings: 100 μM glutamate + 3 μM glycine; N.E. = no effect at 10 μM TCN-201
How it was run: (§1)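 cRNA from linearized constructs injected into female Xenopus laevis oocytes. Two-electrode voltage clamp done 3–4 d later at 23°C, holding at −40 mV, in 90 NaCl, 1 KCl, 10 HEPES, 0.5 BaCl₂, 0.01 EDTA (mM), pH 7.4. […] Max inhibition is (control − residual at saturating compound)/control.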

GluN1/GluN2D = GluN1/GluN2D (Rattus norvegicus, UniProt P35439+Q62645); test: as above; format: cell-based; settings: 100 μM glutamate + 3 μM glycine; N.E. = no effect at 10 μM TCN-201
How it was run: as §1

GluN1/GluN2A V783L = GluN1/GluN2A V783L (Rattus norvegicus, UniProt P35439+Q00959, V783L); test: Two-electrode voltage-clamp recordings, Xenopus oocytes; format: cell-based
GluN1/GluN2A G786D = GluN1/GluN2A G786D (Rattus norvegicus, UniProt P35439+Q00959, G786D); test: as above; format: cell-based; settings: 100 μM glutamate + 3 μM glycine
GluN1/GluN2A T793R = GluN1/GluN2A T793R (Rattus norvegicus, UniProt P35439+Q00959, T793R); test: as above; format: cell-based; settings: 100 μM glutamate + 3 μM glycine
GluN1/GluN2A V783W = GluN1/GluN2A V783W (Rattus norvegicus, UniProt P35439+Q00959, V783W); test: as above; format: cell-based; settings: 100 μM glutamate + 3 μM glycine
GluN1/GluN2A V783S = GluN1/GluN2A V783S (Rattus norvegicus, UniProt P35439+Q00959, V783S); test: as above; format: cell-based; settings: 100 μM glutamate + 3 μM glycine
GluN1/GluN2A V783H = GluN1/GluN2A V783H (Rattus norvegicus, UniProt P35439+Q00959, V783H); test: as above; format: cell-based; settings: 100 μM glutamate + 3 μM glycine
GluN1/GluN2A V783D = GluN1/GluN2A V783D (Rattus norvegicus, UniProt P35439+Q00959, V783D); test: as above; format: cell-based; settings: 100 μM glutamate + 3 μM glycine
GluN1/GluN2A L777A = GluN1/GluN2A L777A (Rattus norvegicus, UniProt P35439+Q00959, L777A); test: as above; format: cell-based; settings: 100 μM glutamate + 3 μM glycine
GluN1/GluN2A Q781A = GluN1/GluN2A Q781A (Rattus norvegicus, UniProt P35439+Q00959, Q781A); test: as above; format: cell-based; settings: 100 μM glutamate + 3 μM glycine
GluN1/GluN2A G786A = GluN1/GluN2A G786A (Rattus norvegicus, UniProt P35439+Q00959, G786A); test: as above; format: cell-based; settings: 100 μM glutamate + 3 μM glycine
[2] = target: GluN1-1b/GluN2A receptors (Rattus norvegicus, UniProt P35439+Q00959); test: Two-electrode voltage-clamp recordings, Xenopus oocytes; format: cell-based; settings: 3 μM TCN-201, 30 μM glycine; contains exon 5
How it was run: (§2)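 Xenopus laevis oocytes (female) were injected with in vitro transcribed cRNA and recorded by two-electrode voltage clamp 3–4 d after injection at 23°C, holding at −40 mV. Voltage and current electrodes held 0.3 and 3.0 M KCl.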

GluK2 kainate receptors = GluK2 kainate receptors (Rattus norvegicus, UniProt P42260); test: as above; format: cell-based; settings: 10 μM TCN-201
How it was run: as §2

GluN1/GluN2A [3] = target: T1, GluN1/GluN2A; test: Whole-cell voltage-clamp recordings, HEK293 cells, rapid solution exchange; format: cell-based; settings: for % fast / τfast / τslow: brief application (10 ms) of 1000 μM glycine
How it was run: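 HEK293 cells were plated on poly-D-lysine coverslips about 48 h ahead and calcium-phosphate cotransfected with GluN1, GluN2A and GFP (1:1:1). 200 μM D,L-APV and 200 μM 7-chlorokynurenic acid were added after transfection. Whole-cell recording was done about 24 h later at −60 mV and 23°C on lifted cells with piezo-driven theta-glass exchange.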

[4] = Maximum solubility in extracellular oocyte recording solution; format: physicochemical; settings: aqueous buffer
GluN1/2A-ΔATD = GluN1/2A-ΔATD (Rattus norvegicus, UniProt P35439+Q00959); test: Two-electrode voltage-clamp recordings, Xenopus oocytes; format: cell-based; settings: 100 μM glutamate plus 30 μM glycine; vs GluN1/GluN2A
[5] = 100 μM glutamate + 1 μM glycine
[6] = 100 μM glutamate + 3 μM glycine
[7] = 100 μM glutamate + 30 μM glycine
[8] = 50 μM glutamate, antagonist 0.1 μM
[9] = 50 μM glutamate, antagonist 0.3 μM
[10] = 50 μM glutamate, antagonist 1 μM

T1 sequence (Q00959 23-1464, other chains not shown): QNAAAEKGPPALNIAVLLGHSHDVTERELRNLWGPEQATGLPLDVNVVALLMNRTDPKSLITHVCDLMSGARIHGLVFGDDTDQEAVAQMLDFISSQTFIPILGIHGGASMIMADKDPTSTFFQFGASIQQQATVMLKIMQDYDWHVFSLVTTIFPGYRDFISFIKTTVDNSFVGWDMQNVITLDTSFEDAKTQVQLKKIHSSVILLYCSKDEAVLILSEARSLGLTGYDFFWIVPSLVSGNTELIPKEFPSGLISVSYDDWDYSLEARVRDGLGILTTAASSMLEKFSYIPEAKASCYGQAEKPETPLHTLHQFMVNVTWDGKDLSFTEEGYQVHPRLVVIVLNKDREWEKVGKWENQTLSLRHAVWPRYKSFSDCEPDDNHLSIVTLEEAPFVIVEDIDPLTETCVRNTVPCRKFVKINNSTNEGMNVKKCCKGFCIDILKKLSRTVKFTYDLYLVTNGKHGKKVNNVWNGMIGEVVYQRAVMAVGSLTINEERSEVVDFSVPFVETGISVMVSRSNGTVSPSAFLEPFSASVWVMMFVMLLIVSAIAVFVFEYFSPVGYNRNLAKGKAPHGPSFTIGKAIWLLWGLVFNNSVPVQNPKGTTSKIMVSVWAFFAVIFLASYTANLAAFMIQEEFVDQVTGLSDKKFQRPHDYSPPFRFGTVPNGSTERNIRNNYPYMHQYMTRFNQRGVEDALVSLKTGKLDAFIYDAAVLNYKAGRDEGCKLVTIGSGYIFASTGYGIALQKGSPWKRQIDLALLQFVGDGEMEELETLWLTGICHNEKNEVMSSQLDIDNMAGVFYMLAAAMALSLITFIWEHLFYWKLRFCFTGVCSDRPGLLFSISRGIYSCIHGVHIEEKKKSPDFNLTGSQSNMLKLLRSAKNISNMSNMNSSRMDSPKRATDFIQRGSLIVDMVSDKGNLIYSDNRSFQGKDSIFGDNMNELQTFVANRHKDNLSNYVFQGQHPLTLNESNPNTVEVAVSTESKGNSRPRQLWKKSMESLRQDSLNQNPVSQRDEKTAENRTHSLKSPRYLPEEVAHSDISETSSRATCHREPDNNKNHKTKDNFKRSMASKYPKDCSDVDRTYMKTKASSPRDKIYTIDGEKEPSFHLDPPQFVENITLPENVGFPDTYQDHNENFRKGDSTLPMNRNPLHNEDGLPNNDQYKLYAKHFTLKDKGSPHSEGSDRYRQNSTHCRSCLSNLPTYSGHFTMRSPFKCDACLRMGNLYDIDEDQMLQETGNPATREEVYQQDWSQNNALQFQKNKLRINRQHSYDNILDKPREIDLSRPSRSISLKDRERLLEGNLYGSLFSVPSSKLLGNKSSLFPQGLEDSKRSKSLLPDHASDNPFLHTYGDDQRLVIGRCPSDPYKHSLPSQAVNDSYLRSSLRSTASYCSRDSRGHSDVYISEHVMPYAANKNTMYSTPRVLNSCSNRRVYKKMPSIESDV
Sequence of GluN1/GluN2A G786D (Q00959 23-1464 G786D, other chains not shown): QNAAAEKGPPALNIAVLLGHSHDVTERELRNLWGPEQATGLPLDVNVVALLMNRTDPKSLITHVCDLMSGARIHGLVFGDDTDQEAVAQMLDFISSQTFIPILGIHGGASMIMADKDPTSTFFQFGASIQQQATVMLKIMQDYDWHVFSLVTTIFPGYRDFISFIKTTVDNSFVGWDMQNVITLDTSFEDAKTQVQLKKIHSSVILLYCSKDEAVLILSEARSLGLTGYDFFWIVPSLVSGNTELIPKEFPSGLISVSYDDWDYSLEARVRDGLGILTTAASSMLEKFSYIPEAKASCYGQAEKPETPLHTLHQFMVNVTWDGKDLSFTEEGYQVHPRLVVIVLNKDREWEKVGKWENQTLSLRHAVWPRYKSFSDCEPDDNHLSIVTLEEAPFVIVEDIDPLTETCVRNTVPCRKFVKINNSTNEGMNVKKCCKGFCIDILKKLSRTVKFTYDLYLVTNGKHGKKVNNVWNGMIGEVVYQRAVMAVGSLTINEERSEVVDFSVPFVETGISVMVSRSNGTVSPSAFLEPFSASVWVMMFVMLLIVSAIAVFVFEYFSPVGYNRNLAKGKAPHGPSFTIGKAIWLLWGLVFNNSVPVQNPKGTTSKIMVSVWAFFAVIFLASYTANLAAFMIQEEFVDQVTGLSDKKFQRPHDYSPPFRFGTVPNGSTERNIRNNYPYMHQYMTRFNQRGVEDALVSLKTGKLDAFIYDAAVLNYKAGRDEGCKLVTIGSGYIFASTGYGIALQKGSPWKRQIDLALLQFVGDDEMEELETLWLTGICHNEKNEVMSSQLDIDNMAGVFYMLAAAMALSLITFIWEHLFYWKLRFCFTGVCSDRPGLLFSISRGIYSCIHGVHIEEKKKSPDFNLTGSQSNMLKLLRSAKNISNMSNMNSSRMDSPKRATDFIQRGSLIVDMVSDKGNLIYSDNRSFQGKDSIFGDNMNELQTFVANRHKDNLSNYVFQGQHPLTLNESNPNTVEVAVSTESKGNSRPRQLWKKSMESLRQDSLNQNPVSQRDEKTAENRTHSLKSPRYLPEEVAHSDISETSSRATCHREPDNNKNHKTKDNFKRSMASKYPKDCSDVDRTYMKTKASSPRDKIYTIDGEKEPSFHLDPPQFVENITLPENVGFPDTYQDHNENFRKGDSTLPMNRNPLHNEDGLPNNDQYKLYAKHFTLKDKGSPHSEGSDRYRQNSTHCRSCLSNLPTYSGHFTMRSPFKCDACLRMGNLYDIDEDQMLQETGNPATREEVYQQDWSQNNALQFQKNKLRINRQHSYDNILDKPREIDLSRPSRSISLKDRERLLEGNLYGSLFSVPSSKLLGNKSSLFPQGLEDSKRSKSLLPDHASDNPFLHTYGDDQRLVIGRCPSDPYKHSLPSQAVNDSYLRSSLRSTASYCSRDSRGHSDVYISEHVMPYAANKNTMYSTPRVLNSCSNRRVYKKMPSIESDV
Sequence of GluN1/GluN2A V783H (Q00959 23-1464 V783H, other chains not shown): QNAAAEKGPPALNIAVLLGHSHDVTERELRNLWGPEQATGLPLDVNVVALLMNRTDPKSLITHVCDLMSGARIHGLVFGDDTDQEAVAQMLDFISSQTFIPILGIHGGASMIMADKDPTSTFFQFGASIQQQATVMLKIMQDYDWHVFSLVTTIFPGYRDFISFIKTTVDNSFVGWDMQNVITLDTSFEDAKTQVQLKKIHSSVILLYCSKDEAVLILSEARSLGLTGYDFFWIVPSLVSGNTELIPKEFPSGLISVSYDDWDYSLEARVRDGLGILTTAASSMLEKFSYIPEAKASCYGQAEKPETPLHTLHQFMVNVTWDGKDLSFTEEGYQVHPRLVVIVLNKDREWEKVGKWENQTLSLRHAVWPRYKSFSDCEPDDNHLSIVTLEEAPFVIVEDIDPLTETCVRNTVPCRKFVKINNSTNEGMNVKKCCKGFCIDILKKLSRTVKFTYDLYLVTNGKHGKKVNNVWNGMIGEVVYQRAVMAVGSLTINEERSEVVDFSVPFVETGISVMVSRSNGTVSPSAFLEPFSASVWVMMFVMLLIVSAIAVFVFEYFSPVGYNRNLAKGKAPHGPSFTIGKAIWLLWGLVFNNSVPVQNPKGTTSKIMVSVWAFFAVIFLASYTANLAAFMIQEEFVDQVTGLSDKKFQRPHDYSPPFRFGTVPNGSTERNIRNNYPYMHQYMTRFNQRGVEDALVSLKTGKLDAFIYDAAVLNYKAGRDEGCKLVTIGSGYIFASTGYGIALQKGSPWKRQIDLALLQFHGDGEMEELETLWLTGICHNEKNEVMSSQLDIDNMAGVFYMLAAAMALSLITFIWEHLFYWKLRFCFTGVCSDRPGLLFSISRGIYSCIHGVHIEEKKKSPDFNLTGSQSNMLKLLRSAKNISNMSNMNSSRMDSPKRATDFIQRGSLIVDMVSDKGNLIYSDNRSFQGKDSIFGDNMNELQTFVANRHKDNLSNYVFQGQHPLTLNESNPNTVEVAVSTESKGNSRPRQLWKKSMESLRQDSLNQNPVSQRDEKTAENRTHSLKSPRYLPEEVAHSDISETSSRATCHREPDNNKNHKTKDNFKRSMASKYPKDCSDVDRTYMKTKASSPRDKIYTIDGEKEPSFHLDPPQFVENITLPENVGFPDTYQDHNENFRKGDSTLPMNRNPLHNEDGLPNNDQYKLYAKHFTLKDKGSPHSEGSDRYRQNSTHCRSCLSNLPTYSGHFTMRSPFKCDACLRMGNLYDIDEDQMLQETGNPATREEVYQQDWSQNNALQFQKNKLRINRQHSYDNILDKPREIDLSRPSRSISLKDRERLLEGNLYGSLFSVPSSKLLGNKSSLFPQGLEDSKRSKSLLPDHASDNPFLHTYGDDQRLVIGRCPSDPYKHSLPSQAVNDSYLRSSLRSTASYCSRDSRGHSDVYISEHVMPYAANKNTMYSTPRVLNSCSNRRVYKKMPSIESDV

O=C(NNC(=O)c1ccc(CNS(=O)(=O)c2ccc(F)c(Cl)c2)cc1)c1ccccc1 [TCN-201, 3-chloro-4-fluoro-N-[(4-[(2-(phenylcarbonyl)hydrazino)carbonyl]phenyl)methyl]-benzenesulfonamide]
TCN-201 activity Max. % inhibition (GluN1/GluN2A [1]; [5]): 100 ± 1% | TCN-201 activity nH (GluN1/GluN2A [1]; [5]): 1.2 | TCN-201 activity nH (GluN1/GluN2A [1]; [6]): 1.5 | TCN-201 activity Max. % inhibition (GluN1/GluN2A [1]; [7]): 73 ± 2% | TCN-201 activity nH (GluN1/GluN2A [1]; [7]): 2.2 | Schild slope (GluN1/GluN2A [1]; agonist D-cycloserine): 0.90 | pA2 (Schild plot) (GluN1/GluN2A [1]; agonist D-cycloserine): 7.39 | Schild slope (GluN1/GluN2A [1]; agonist D-serine): 0.79 | pA2 (Schild plot) (GluN1/GluN2A [1]; agonist D-serine): 7.39 | Schild slope (GluN1/GluN2A [1]; agonist glycine): 0.87 | allosteric constant α (GluN1/GluN2A [1]; global nonlinear regression of glycine concentration-response data): 0.0025 | Maximal increase in glycine EC50 (1/α) (GluN1/GluN2A [1]; implied by α = 0.0025): 400 fold | TCN-201 activity IC50 (GluN1/GluN2B): did not inhibit and N.E. | Kb (GluN1/GluN2B L783F+F784V): 437 nM | TCN-201 activity nH (GluN1/GluN2B L783F+F784V; [6]): 1.3 | TCN-201 activity IC50 (GluN1/GluN2C): did not inhibit and N.E. | TCN-201 activity IC50 (GluN1/GluN2D): did not inhibit and N.E. | Kb (GluN1/GluN2A V783L): 2140 nM | TCN-201 activity Max. % inhibition (GluN1/GluN2A G786D): 82 ± 3% | TCN-201 activity nH (GluN1/GluN2A G786D): 1.7 | TCN-201 activity Max. % inhibition (GluN1/GluN2A T793R): 94 ± 2% | TCN-201 activity nH (GluN1/GluN2A T793R): 2.2 | TCN-201 activity Max. % inhibition (GluN1/GluN2A V783W): 95 ± 2% | TCN-201 activity nH (GluN1/GluN2A V783W): 1.0 | TCN-201 activity Max. % inhibition (GluN1/GluN2A V783S): 89 ± 3% | TCN-201 activity nH (GluN1/GluN2A V783S): 1.4 | TCN-201 activity Max. % inhibition (GluN1/GluN2A V783H): 93 ± 4% | TCN-201 activity nH (GluN1/GluN2A V783H): 0.9 | TCN-201 activity Max. % inhibition (GluN1/GluN2A V783D): 92 ± 2% | TCN-201 activity nH (GluN1/GluN2A V783D): 1.2 | TCN-201 activity Max. % inhibition (GluN1/GluN2A L777A): 98 ± 1% | TCN-201 activity nH (GluN1/GluN2A L777A): 1.2 | TCN-201 activity Max. % inhibition (GluN1/GluN2A Q781A): 94 ± 2% | TCN-201 activity nH (GluN1/GluN2A Q781A): 1.9 | TCN-201 activity Max. % inhibition (GluN1/GluN2A G786A): 87 ± 3% | TCN-201 activity nH (GluN1/GluN2A G786A): 1.8 | Response, % of control [2]: 49 ± 2 % of control | Effect on responses activated by 100 μM glutamate (GluK2 kainate receptors): did not affect responses | τinhibition (GluN1/GluN2A [3]; 3 μM TCN-201 in the presence of both glutamate (50 μM) and glycine (10 μM)): 3.4 ± 0.2 s | τinhibition (time constant for TCN-201 binding) (GluN1/GluN2A [3]; 3 μM TCN-201 pre-incubated in the absence of any agonists): 3.5 ± 0.3 s | τinhibition (GluN1/GluN2A [3]; 3 μM TCN-201 pre-incubated with glutamate alone (50 μM)): 1.1 ± 0.1 s | TCN-201 binding / τinhibition (GluN1/GluN2A [3]; 3 μM TCN-201 pre-incubated with glycine alone (10 μM)): Minimal binding | τweighted for glycine deactivation (GluN1/GluN2A [3]; brief (10 ms) 1 mM glycine, 50 μM glutamate, 1 μM TCN-201): 27 ± 2 ms | % fast (GluN1/GluN2A [3]; [8]): 74 ± 2% | τfast (GluN1/GluN2A [3]; [8]): 20 ± 1 ms | τslow (GluN1/GluN2A [3]; [8]): 131 ± 7 ms | % fast (GluN1/GluN2A [3]; [9]): 82 ± 1% | τfast (GluN1/GluN2A [3]; [9]): 18 ± 1 ms | τslow (GluN1/GluN2A [3]; [9]): 123 ± 11 ms | % fast (GluN1/GluN2A [3]; [10]): 89 ± 2% | τfast (GluN1/GluN2A [3]; [10]): 16 ± 2 ms | τslow (GluN1/GluN2A [3]; [10]): 116 ± 19 ms | τweighted for glycine deactivation vs absence of TCN-201 (GluN1/GluN2A [3]; long (5 seconds) 1 mM glycine, 50 μM glutamate): no significant difference | deactivation time constant, mono-exponential fit (τslow) (GluN1/GluN2A [3]; long application (5 seconds) of 1000 μM glycine, 50 μM glutamate, antagonist 0.3 μM): 124 ± 12 ms | solubility [4]: 18 µM (≈ 8.31 µg/mL) | Inhibition by 3 μM TCN-201 (GluN1/2A-ΔATD): did not reduce inhibition
